From ChEMBL document CHEMBL1157494, “Reduction in post-prandial hyperglycemic excursion through alpha-glucosidase inhibition by beta-acetamido carbonyl compounds” (Bioorg Med Chem Lett, 2008)
The source made the active and inactive calls. No cut-off for these calls is given here.

Experiments:
Rattus norvegicus [1] = organism: Rattus norvegicus; experiment: Inhibition of rat intestinal alpha-glucosidase activity at 50 ug
In short: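 Rat intestinal α-glucosidase assayed in vitro. Compound added as 50 µg from a 5 mg/mL DMSO stock. Percent inhibition run in triplicate and given as mean SD.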

[2] = Inhibition of rat intestinal alpha-glucosidase activity
Rattus norvegicus [3] = experiment: Antihyperglycemic activity in Wistar rat assessed as reduction in postprandial blood glucose rise at 100 mg/kg, po by carbohydrate tolerance test; format: functional, organism-based; set-up: dose 100 mg/kg
In short: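 Rats housed at 22 °C under a 12 h light-dark cycle, six per group, then fasted overnight. Basal plasma glucose was measured by glucose oxidase on retro-orbital EDTA blood. Compounds were suspended in normal saline and given orally at 100 mg/kg; controls received saline only. Delta-glycemia was read at 30–120 min, shown as mean SD and compared by ANOVA with Bonferroni.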

| Compound | inhibition (Rattus norvegicus [1]) [%] | IC50 [2] [µM] | Activity (Rattus norvegicus [3]) |
| --- | --- | --- | --- |
| CC(=O)NC(CC(=O)c1ccc(F)cc1)c1ccc(F)cc1 (centres undefined) | 55.1 | – | – |
| CC(=O)NC(CC(=O)c1ccc(F)cc1)c1ccc(O)cc1 (centres undefined) | 60.1 | 72.8 | – |
| C[C@H]1O[C@H](O[C@H]2[C@H](O)[C@@H](O)[C@@H](O[C@H]3[C@H](O)[C@@H](O)[C@H](O)O[C@@H]3CO)O[C@@H]2CO)[C@H](O)[C@@H](O)[C@@H]1N[C@H]1C=C(CO)[C@@H](O)[C@H](O)[C@H]1O | – | – | Active |
| CC(=O)NC(CC(=O)c1ccc(Br)cc1)c1ccc(F)cc1 (centres undefined) | 2.7 | – | – |
| CC(=O)NC(CC(=O)c1ccc(Br)cc1)c1ccc(C)cc1 (centres undefined) | 95.1 | 5.53 | Active |

Now from value to compound, other results behind:

| inhibition (Rattus norvegicus [1]) [%] | IC50 [2] [µM] | Compound | Activity (Rattus norvegicus [3]) |
| --- | --- | --- | --- |
| 72.2 | 25.6 | CC(=O)NC(CC(=O)c1ccccc1)c1ccc([N+](=O)[O-])cc1 (centres undefined) | – |
| 85 | 9.07 | CC(=O)NC(CC(=O)c1ccc([N+](=O)[O-])cc1)c1ccc(C)cc1 (centres undefined) | Active |
| 52.7 | – | CC(=O)NC(CC(=O)c1ccc([N+](=O)[O-])cc1)c1ccc([N+](=O)[O-])cc1 (centres undefined) | – |
